Test results reported in article PMC11436873 (Nature Communications, 2024).
≈ marks a conversion by molar mass, not a printed value.

How the values were obtained:
C. parvum [1] = test: NOD SCID gamma mouse model of cryptosporidiosis, fecal parasite shedding by qPCR; format: in vivo; conditions: NSG mice
Outline: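 Male NSG mice aged 4–5 weeks are infected with C. parvum oocysts. Oral gavage starts 7 (or 14) days post-infection and runs 7 days. Dosing stock in DMSO is diluted into 1% HPMC (5% DMSO final, 100 μL per dose), with a paromomycin control. Fecal shedding per mg feces is measured by qPCR at treatment start, at treatment end and one week later. n = 4 mice per group, mean and SEM.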

HCT-8 cells = test: host cell cytotoxicity, CellTiter AQueous; format: cell-based, human
Outline: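 HCT-8 cells are grown in RPMI 1640 with 10% heat-inactivated FBS and penicillin/streptomycin at 37 °C, 5% CO2, used at passages 9–39. Confluent (>95%) monolayers get varying compound concentrations for 48 h. MTS reduction is read at 490 nm, blanked against trypsinised wells, and expressed as % viability versus DMSO. TC50 is curve-fitted; the selectivity index is the […].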

[2] = kinetic aqueous solubility
Cryptosporidium = conditions: cited from earlier work
C. parvum [3] = test: Cryptosporidium rate-of-action assay in HCT-8 cells; format: cell-based, Cryptosporidium parvum; conditions: for parasite elimination in rate-of-action assay: nitazoxanide at EC90, highest tolerated concentration
Outline: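 HCT-8 monolayers (>90% confluent) are infected with C. parvum sporozoites excysted with 10 mM HCl and then 2 mM taurocholate. […] Cells are fixed, stained with V. villosa lectin and Hoechst, and counted by epifluorescence. Counts are normalised to host nuclei and DMSO wells, then fitted to one-phase exponential decay. Four wells per condition.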

human PDE-V = conditions: read-out: IC50 for human PDE-V; cited from earlier work
[4] = test system: C. parvum CpPDE1 Val900Ala; test: HCT-8 cell growth assay, CRISPR CpPDE1 Val900Ala mutant parasite; format: cell-based; conditions: Cryptosporidium parvum, HCT-8, read-out: EC50, CpPDE1 V900A, HCT-8 cell growth assay
hERG potassium channel = hERG potassium channel (Homo sapiens, UniProt Q12809); test: hERG [3H]-dofetilide competitive binding; conditions: probe [3H]-dofetilide
[5] = NSG mouse weights and tolerability during efficacy testing; format: in vivo, Mus musculus (NOD SCID gamma mice); conditions: 50 mpk twice daily, 7 days
47 human targets = test: Eurofins SafetyScan47 panel, whole panel; conditions: dose-response up to 30 μM
C. hominis Tu502 strain = test: C. hominis growth in HCT-8 cells, same method; format: cell-based; conditions: Cryptosporidium hominis, HCT-8, read-out: C. hominis EC50
Outline: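 TU502 oocysts, used within 1 month, excysted with 10 mM HCl (10 min, 37 °C) and then 2 mM sodium taurocholate in PBS (10 min, 16 °C). Material from 5500 oocysts/well was added to >95% confluent HCT-8 monolayers (passages 9–39, 37 °C, 5% CO2). Compound went in 3 h post-infection, with nitazoxanide as control. At 48 h, cells were fixed with paraformaldehyde and stained with fluorescein-Vicia villosa lectin plus Hoechst.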

hERG potassium channel, sequence (Q12809 whole entry): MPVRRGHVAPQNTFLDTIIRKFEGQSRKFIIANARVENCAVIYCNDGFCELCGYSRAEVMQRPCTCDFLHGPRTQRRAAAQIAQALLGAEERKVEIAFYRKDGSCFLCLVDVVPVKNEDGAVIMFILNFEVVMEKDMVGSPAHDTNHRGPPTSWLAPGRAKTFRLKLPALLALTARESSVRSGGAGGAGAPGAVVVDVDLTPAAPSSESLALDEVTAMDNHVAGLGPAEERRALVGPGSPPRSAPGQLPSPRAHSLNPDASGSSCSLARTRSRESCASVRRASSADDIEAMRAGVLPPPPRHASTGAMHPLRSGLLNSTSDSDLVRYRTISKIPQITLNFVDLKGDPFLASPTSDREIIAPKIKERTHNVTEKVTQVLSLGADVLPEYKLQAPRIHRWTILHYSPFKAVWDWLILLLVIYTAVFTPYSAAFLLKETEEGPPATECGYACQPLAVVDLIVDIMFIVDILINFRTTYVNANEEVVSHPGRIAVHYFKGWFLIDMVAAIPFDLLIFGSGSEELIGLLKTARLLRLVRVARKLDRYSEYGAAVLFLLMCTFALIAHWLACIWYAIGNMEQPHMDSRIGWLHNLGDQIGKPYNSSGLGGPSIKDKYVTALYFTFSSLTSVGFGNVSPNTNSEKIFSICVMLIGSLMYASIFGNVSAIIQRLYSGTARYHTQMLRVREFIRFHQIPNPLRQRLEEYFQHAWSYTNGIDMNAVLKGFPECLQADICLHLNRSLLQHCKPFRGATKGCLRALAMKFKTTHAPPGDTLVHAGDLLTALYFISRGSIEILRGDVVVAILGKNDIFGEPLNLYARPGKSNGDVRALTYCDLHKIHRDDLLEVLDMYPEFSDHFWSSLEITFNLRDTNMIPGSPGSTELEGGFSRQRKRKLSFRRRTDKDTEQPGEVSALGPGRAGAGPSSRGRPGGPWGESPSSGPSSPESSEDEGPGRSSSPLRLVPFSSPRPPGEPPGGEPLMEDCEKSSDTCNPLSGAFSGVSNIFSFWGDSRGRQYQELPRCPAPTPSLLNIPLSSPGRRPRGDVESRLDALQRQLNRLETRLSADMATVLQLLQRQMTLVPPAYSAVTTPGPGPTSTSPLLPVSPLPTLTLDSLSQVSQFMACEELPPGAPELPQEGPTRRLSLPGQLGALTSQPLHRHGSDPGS

**Q.** With `COc1ccc(CNc2nc(-c3ccc(C(=O)O)cc3)nc3c2c2ccccc2n3C)cc1Cl` [PDEi4] as the compound, how does the “efficacy, 7-day dosing” value (C. parvum [1]; 50 mpk twice daily oral) read?
**A.** no significant effect

**Q.** And the selectivity index (HCT-8 cells; HCT-8 TC50 vs C. parvum EC50)?
**A.** 100

**Q.** What about the solubility kinetic at 2 h ([2]; PBS, pH 7.4, aqueous buffer, kinetic from dmso stock) of the same compound?
**A.** 21 µM (≈ 9.93 µg/mL)

**Q.** Which “effectiveness in AIDS patients” value (Cryptosporidium) does the source give for `CC(=O)Oc1ccccc1C(=O)Nc1ncc([N+](=O)[O-])s1` [nitazoxanide] here?
**A.** equivalent to a placebo

**Q.** And the effectiveness in children (Cryptosporidium)?
**A.** ~ 56%

**Q.** And the “parasite elimination in rate-of-action assay” value (C. parvum [3])?
**A.** no nitazoxanide-dependent parasite elimination occurred

**Q.** What about the “parasite elimination in rate-of-action assay” value (C. parvum [3]; listed as NTZ) of the same compound?
**A.** No exponential decay curve could be fit

**Q.** Which results are given for `CCCc1nn(C)c2c(=O)[nH]c(-c3cc(S(=O)(=O)N4CCN(C)CC4)ccc3OCC)nc12` [sildenafil]?
**A.** IC50 (human PDE-V): 0.0035 µM; EC50 [4]: 14 µM

**Q.** With `CCc1nn(C)c2nc(-c3ccc(C(=O)O)cc3)nc(NCc3ccc(F)cc3)c12` [PDEi5, 4-(3-ethyl-4-((4-fluorobenzyl)amino)-1-methyl-1H-pyrazolo[3,4-d]pyrimidin-6-yl)benzoic acid] as the compound, how does the inhibition at 10 µM (hERG potassium channel) read?
**A.** -14.7%

**Q.** And the “fall of mean mouse weight in the final days of treatment” value [5]?
**A.** ~ 5%

**Q.** And the “time required for 99.9% parasite reduction” value (C. parvum [3]; in the absence of host immune help)?
**A.** ~ 107 h

**Q.** What about the “SafetyScan47 EC50/IC50 for 45 of 47 targets” value (47 human targets) of the same compound?
**A.** > 30 µM

**Q.** And the “reduction of parasite shedding after 7 days of treatment” value (C. parvum [1]; 50 mpk twice daily oral)?
**A.** ~ 99%

**Q.** And the relapse after treatment (C. parvum [1]; after 7-day dosing)?
**A.** infection relapsed within a week of stopping treatment

**Q.** And the “toxicity to the HCT-8 cell line” value (HCT-8 cells; 100 μM, highest concentration tested)?
**A.** non-toxic

**Q.** What about the solubility kinetic ([2]; aqueous solution, pH 7.4) of the same compound?
**A.** 200 µM (≈ 81.1 µg/mL)

**Q.** What about the EC50 (C. hominis Tu502 strain) of the same compound?
**A.** 4.7 µM
